Test results from ChEMBL document CHEMBL1154986, “New anti-malarial phenylpropanoid conjugated iridoids from Morinda morindoides” (Bioorg Med Chem Lett, 2010).
Values after ≈ are worked out from the molar mass of the structure shown.

Legend:
[1] = Cytotoxicity against human KB-3-1 cells at 150 uM after 72 hrs by MTT assay; assay type: cell-based; conditions: read-out: GI
[2] = system: Plasmodium falciparum; assay: Antimalarial activity against cycloguanil-resistant Plasmodium falciparum CDC1 assessed as inhibition of ring stage parasitaemia after 48 hrs by Giemsa staining; assay type: functional, organism-based; conditions: CDC1, 48 h
How it was run: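 Sorbitol-synchronized ring-stage culture (0.5% parasitemia, 4% hematocrit type O human RBC) in RPMI 1640 with 10% heat-inactivated type O human serum, HEPES, glutamine, NaHCO3, hypoxanthine, gentamycin; 5% CO2/5% O2/90% N2, 37 °C. Samples from DMSO stock diluted in medium, 1% DMSO final; 48 h. Proliferation counted on Giemsa thin films, 10,000 erythrocytes per film, triplicate. Quinine as control.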

[3] = Cytotoxicity against human KB-3-1 cells after 72 hrs by MTT assay; assay type: cell-based; conditions: KB 3-1, 72 h
How it was run: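 KB-3-1 cells grown in RPMI 1640 with 10% newborn calf serum, glutamine, kanamycin, 5% CO2, 37 °C. 1.0 × 10^4 cells per well, then sample added in medium containing 2% DMSO; 72 h at 37 °C. MTT (2 mg/mL in PBS) added afterwards; growth inhibition from absorbance at 540 nm. Mitomycin C as positive control.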

Compound | inhibition at 72 h, 150 µM [1] [%] | IC50 [2] | IC50 [3] [µg/mL] | IC90 [2] [µg/mL]
COC(=O)C1=CO[C@@H](O[C@@H]2O[C@H](COC(C)=O)[C@@H](O)[C@H](O)[C@H]2O)[C@H]2[C@@H]1C=C[C@@]21C=C([C@H](O)c2ccc(O)c(OC)c2)C(=O)O1 | 9.3 | 100 nM |  | 
COC(=O)C1=CO[C@@H](O[C@@H]2O[C@H](COC(C)=O)[C@@H](O)[C@H](O)[C@H]2O)[C@H]2[C@@H]1C=C[C@@]21C=C([C@H](O)c2ccc(O)cc2)C(=O)O1 | 4.3 | 4100 nM |  | 
COC(=O)C1=CO[C@@H](O[C@@H]2O[C@H](CO)[C@@H](O)[C@H](O)[C@H]2O)[C@H]2[C@@H]1C=C[C@@]21C=C([C@H](O)c2ccc(O)c(OC)c2)C(=O)O1 | 13.1 | 21900 nM |  | 
COC(=O)C1=CO[C@@H](O[C@@H]2O[C@H](CO)[C@@H](O)[C@H](O)[C@H]2O)[C@H]2[C@@H]1C=C[C@@]21C=C([C@H](O)c2ccc(O)cc2)C(=O)O1 | 13.4 | 800 nM |  | 
COC(=O)C1=CO[C@@H](O[C@@H]2O[C@H](CO)[C@@H](O)[C@H](O)[C@H]2O)[C@H]2[C@@H]1C=C[C@@]21C=C(C(=O)c2ccc(O)c(OC)c2)C(=O)O1 [DEHYDROMETHOXYGAERTNEROSIDE] | 6.1 | 40 nM |  | 
CO[C@@]12[C@H](COC(N)=O)C3=C(C(=O)C(C)=C(N)C3=O)N1C[C@@H]1N[C@@H]12 [MITOMYCIN] |  |  | 0.1 (≈ 0.299 µM) | 
C=C[C@H]1CN2CC[C@H]1C[C@H]2[C@H](O)c1ccnc2ccc(OC)cc12 [QUININE] |  | 0.04 µg/mL |  | 0.09 (≈ 0.277 µM)
